Laboratory results from ChEMBL document CHEMBL2203075, “Terpecurcumins A-I from the rhizomes of Curcuma longa: absolute configuration and cytotoxic activity” (J Nat Prod, 2012).

Legend:
Format in all cases: functional, cell-based
MDA-MB-231 = assay: Cytotoxicity against human MDA-MB-231 cells after 72 hrs by crystal violet staining based microplate reader analysis; conditions: MDA-MB-231, 72 h
Summary of the method: (§1)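 ATCC HepG2 and MDA-MB-231 cells grown in DMEM with 10% FBS and no antibiotics. Medium was changed at 50–60% confluence (24–48 h post-plating), then cells were exposed for 72 h. Fixation used 1% glutaraldehyde in PBS for 15 min, followed by 0.02% aqueous crystal violet for 30 min. After a PBS wash and 70% EtOH solubilization, absorbance was read at 570 nm (ref 405 nm). IC50 derived; Taxol was the positive control.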

A549 = assay: Cytotoxicity against human A549 cells after 72 hrs by crystal violet staining based microplate reader analysis; conditions: A549, 72 h
Summary of the method: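 At 50–60% confluence (24–48 h after plating), medium was refreshed before a 72 h treatment. Cells were fixed in 1% glutaraldehyde/PBS for 15 min and stained with 0.02% crystal violet for 30 min. After a PBS wash, dye was solubilized in 70% EtOH and read at A570 (ref 405 nm). IC50 reported; Taxol was the positive control.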

HepG2 = assay: Cytotoxicity against human HepG2 cells after 72 hrs by crystal violet staining based microplate reader analysis; conditions: HepG2, 72 h; summary of the method: as §1

Structure (SMILES)	IC50 (MDA-MB-231) [µM]	IC50 (A549) [µM]	IC50 (HepG2) [µM]
COc1cc(/C=C/C(=O)/C=C(O)/C=C/c2ccc(O[C@H]3C=C(C)[C@@H](O)C[C@@H]3[C@@H](C)CC(=O)C=C(C)C)c(OC)c2)ccc1O [BISABOLOCURCUMIN ETHER]	10.6	16.1	15.4
O=C(/C=C/c1ccc(O)cc1)CC(=O)/C=C/c1ccc(O)cc1 [BISDEMETHOXYCURCUMIN]	38.5	38.1	62.9
COc1cc(/C=C/C(=O)CC(=O)/C=C/c2ccc(O)c(OC)c2)ccc1O [CURCUMIN]	37.8	49.2	31.3
COc1cc(/C=C/C(O)=C/C(=O)/C=C/c2ccc(O)cc2)ccc1O[C@H]1C=C(C)[C@@H](O)C[C@@H]1[C@@H](C)CC(=O)C=C(C)C [DEMETHOXYBISABOLOCURCUMIN ETHER]	10.3	16.6	13
COc1cc(/C=C/C(O)=C/C(=O)/C=C/c2ccc(O)cc2)ccc1O [DEMETHOXYCURCUMIN]	44.3	38.1	58.1
CC(C)=CC(=O)C[C@H](C)[C@H]1C[C@H](O)C(C)=C[C@@H]1Oc1ccc(/C=C/C(O)=C/C(=O)/C=C/c2ccc(O)cc2)cc1 [DIDEMETHOXYBISABOLOCURCUMIN ETHER]	30.8	27.4	22.7
CC(=O)O[C@H]1C(=O)[C@@]2(C)[C@H]([C@H](OC(=O)c3ccccc3)[C@]3(O)C[C@H](OC(=O)[C@H](O)[C@@H](NC(=O)c4ccccc4)c4ccccc4)C(C)=C1C3(C)C)[C@]1(OC(C)=O)CO[C@@H]1C[C@@H]2O [PACLITAXEL]	0.052	0.056	0.054
COc1cc(/C=C/C(=O)/C=C(O)/C=C/c2ccc(O[C@H]3C=C(C)[C@@H](O)C[C@@H]3[C@@H](C)CCC=C(C)C)c(OC)c2)ccc1O [TERPECURCUMIN A]	27.3	30.6	25
COc1cc(/C=C/C(=O)/C=C(O)/C=C/c2ccc(O[C@H]3C[C@H]([C@@H](C)CCC=C(C)C)[C@@H](O)C=C3C)c(OC)c2)ccc1O [TERPECURCUMIN B]	74.9	61.9	64.1
COc1cc(/C=C/C(=O)/C=C(O)/C=C/c2ccc(O[C@H]3C[C@H]([C@@H](C)CCC=C(C)C)C=C[C@@]3(C)O)c(OC)c2)ccc1O [TERPECURCUMIN C]	24.6	35	29.5
COc1cc(/C=C/C(=O)/C=C(O)/C=C/c2ccc(O[C@H]3C[C@H]([C@@H](C)CC(=O)C=C(C)C)C=C[C@@]3(C)O)c(OC)c2)ccc1O [TERPECURCUMIN D]	15.9	14.3	18.3
COc1cc(/C=C/C(=O)/C=C(O)/C=C/c2ccc(O[C@]3(C)C=C[C@@H]([C@@H](C)CCC=C(C)C)C[C@@H]3O)c(OC)c2)ccc1O [TERPECURCUMIN E]	84.1	41.4	35.9
COc1cc(/C=C/C(=O)/C=C(O)/C=C/c2ccc(O[C@]3(C)C=C[C@@H]([C@@H](C)CC(=O)C=C(C)C)C[C@@H]3O)c(OC)c2)ccc1O [TERPECURCUMIN F]	19.4	15.2	15.7
COc1cc(/C=C/C(=O)/C=C(O)/C=C/c2ccc(O[C@]3(C)C=C[C@@H]([C@@H](C)CC(=O)C=C(C)C)C[C@@H]3O)cc2)ccc1O [TERPECURCUMIN G]	15.9	14.5	17.1
COc1cc(/C=C/C(=O)/C=C(O)/C=C/c2cc(OC)c(O)c([C@H]3C=C(C)[C@@H](O)C[C@@H]3[C@@H](C)CCC=C(C)C)c2)ccc1O [TERPECURCUMIN H]	43.7	84.3	54.6
COc1cc(/C=C/C(=O)/C=C(O)/C=C/c2cc(OC)c(O)c([C@H]3C=C(C)CC[C@@H]3[C@@H](C)CC(=O)C=C(C)C)c2)ccc1O [TERPECURCUMIN I]	69.5	41.1	50.3
